The text below walks through data of article PMC7115568 (European Journal of Medicinal Chemistry, 2014).

The subject of data set [1] is human prostate (PC-3) cancer cell line. Briefly: In vitro cytotoxic studies. The format is cell-based. The conditions noted are these: PC-3 cells; tested at 0.2, 2.0 and 20 μM. The gist of the method: (§1)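 PC-3 cells grown in DMEM with 10% FBS and plated in 96-well format. They were exposed to test compound over 20 μM–0.001 μM for 72 h. MTT was then added (stock 5 mg/ml in PBS) for 4 h. Plates were spun, supernatant removed and formazan dissolved in DMSO with 30 min shaking. A550 was read and percentage inhibition calculated.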

Data set [2] is described as follows: In vitro cytotoxic studies. The format is cell-based, human. The following applies: human, PC-3 prostate cancer cells. The gist of the method: as §1
The subject of a further data set is Tritrichomonas foetus. The data set is described as follows: In vitro protozoal parasite susceptibility assay. The format is cell-based. The conditions noted are these: Tritrichomonas foetus, 24 h, read-out: Average % inhibition at 50 μM (Tritrichomonas foetus). The gist of the method: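 T. foetus strain D1 was screened in TYM Diamond's medium. Test compound was dissolved in DMSO and diluted into the medium. After 24 h exposure, parasites were counted with a hemacytometer.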

Entries after “also recorded” stand apart in the source; their conditions may differ.

As for `O=C1C(=O)N(CC#CCN2CCN(c3ccnc4cc(Cl)ccc34)CC2)c2ccccc21` [Compound 7a, 1-{4-[4-(7-Chloro-quinolin-4-yl)-piperazin-1-yl]-but-2-ynyl}-1H-indole-2,3-dione], the “Cytotoxicity against PC-3 cell line (in words)” value in data set [1] is “no cytotoxicity; also recorded: minimal toxicity”. Also, in data set [2], the cytotoxicity at 72 h, 0.2 µM was 9%; the cytotoxicity at 72 h, 2 µM stood at 10.1%; the cytotoxicity at 72 h, 20 µM was -3.2%. Moreover, the inhibition (as a rule, the drop in the measured response relative to a control, in per cent) at 50 µM with Tritrichomonas foetus is 98.5%.
The like results for `O=C1C(=O)N(CC#CCN2CCN(c3ccnc4cc(Cl)ccc34)CC2)c2ccc(Cl)cc21` [Compound 7c, 5-Chloro-1-{4-[4-(7-chloro-quinolin-4-yl)-piperazin-1-yl]-but-2-ynyl}-1H-indole-2,3-dione] were, in that order, “no cytotoxicity; also recorded: minimal toxicity”, 6.1%, 1.2%, 1.4% and 100%.
